# Screening results (PubChem)
# Most compounds without a hit are left out; they make up all but 2.5% or so of the library.
# PglD DTNB: blocks C. jejuni PglD acetyltransferase activity | purified PglD enzyme, DTNB colorimetric CoA detection | inhibition, % at 12.5 µM | 360,000 compounds, 0.098% hits | AID 602405; in the data active = inhibition above about 16%, passing the limit was not always enough; inconclusive = no clear call, values can overlap the other calls
# SIRT5 inh: sirtuin-5 (human) deacylase inhibition; inhibition, % at 15 µM; 330,000 compounds, 1.1% hits; Purified SirT5, succinyl-peptide AMC, trypsin-coupled fluorescence; in the data active = inhibition above about 15%; inconclusive = no clear call, values can overlap the other calls
# ERAP1 inh: blocks human ERAP1 aminopeptidase activity; Q9NZ08; recombinant ERAP1, Leu-AMC fluorescence, 60 min; inhibition, % at 10.7 µM; 340,000 compounds, 0.15% hits; AID 652197;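 active = mean replicate inhibition of at least 30%, or all replicates individually reaching that 30% level; inactive = mean below 30% and not every replicate reaching it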;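 note: 0% = neutral control wells and 100% = L-leucinethiol positive control wells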
# DENV2 CPE: inhibitors of DENV2 cytopathic effect; AID 651640; CPE inhibition, % at 9.99 µM; DENV2-infected cells, cytopathic effect rescue, plate reader; 350,000 compounds, 1.7% hits; in the data active = CPE inhibition above about 20%, passing the limit was not always enough; inconclusive = no clear call, values can overlap the other calls; tested in BHK-21 cells;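 note: 0% = median of neutral control wells and 100% = median of positive control wells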
# E-sel inducer: E-selectin induction on HUVECs | 260,000 compounds, 0.37% hits | activation, % at 7.58 µM | HUVEC E-selectin immunofluorescence imaging; normalized: neutral wells 0, TNF-alpha wells 100 | AID 686992;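 active = mean E-selectin-positive cell signal at least 10% of the positive control, reached in at least 60% of replicates, without over 20% cell loss; inconclusive = no rule given, readout overlaps actives, possibly toxicity-flagged; inactive = the rest, including those meeting only one limit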
# Target sequence (P16581 whole entry, looked up): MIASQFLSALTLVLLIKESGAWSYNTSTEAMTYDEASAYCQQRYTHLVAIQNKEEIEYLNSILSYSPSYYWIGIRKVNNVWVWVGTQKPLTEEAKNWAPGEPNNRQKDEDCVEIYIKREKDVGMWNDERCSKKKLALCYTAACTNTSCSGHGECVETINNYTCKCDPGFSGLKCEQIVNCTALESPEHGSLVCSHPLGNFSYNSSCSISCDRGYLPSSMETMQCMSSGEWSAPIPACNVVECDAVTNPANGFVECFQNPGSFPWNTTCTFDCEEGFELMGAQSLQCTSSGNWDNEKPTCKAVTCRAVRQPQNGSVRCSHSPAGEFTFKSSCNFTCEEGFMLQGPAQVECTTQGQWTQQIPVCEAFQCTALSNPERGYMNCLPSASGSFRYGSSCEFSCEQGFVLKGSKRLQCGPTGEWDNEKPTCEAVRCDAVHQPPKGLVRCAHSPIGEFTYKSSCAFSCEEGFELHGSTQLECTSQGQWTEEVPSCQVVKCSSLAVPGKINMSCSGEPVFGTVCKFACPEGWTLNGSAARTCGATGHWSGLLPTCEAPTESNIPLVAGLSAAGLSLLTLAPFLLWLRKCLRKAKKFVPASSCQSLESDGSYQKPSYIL
#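 Read-out: % PE-positive cells | Test system: HUVEC | Doses: One compound dose added by pin transfer | Buffer or medium: EGM-2 over gelatin coat | Signal: Immunofluorescence imaging | Benchmarks: TNF-alpha, DMSO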
# The depositor's hits bear a star; ? = inconclusive; / = not tested or not shown.
SMILES,PglD DTNB,SIRT5 inh,ERAP1 inh,DENV2 CPE,E-sel inducer
O=C(c1cccc(F)c1)N1CC[C@@H]2[C@H]1c1cc(C#Cc3cccc(F)c3)ccc1N[C@@H]2CO,-5,-3,2,-4,0
CCCCCN(C(=O)CCc1cn(CCCCC)c2ccccc12)c1ccc(Oc2cccnc2)cc1,/,/,-3,91*,0
O=C(OCc1ccccc1)N1CCC2CC1c1ccc(Cl)cc12 (stereo not drawn),-2,-1,-1,-6,0
C[C@@H]1CCCCO[C@H](CN(C)C(=O)Nc2ccc(C(F)(F)F)cc2)[C@H](C)CN([C@@H](C)CO)C(=O)c2cc(NS(=O)(=O)c3cccs3)ccc2O1,-3,4,-2,37*,0
Cc1noc(C)c1NC(=O)N(C)C[C@@H]1Oc2ccc(NC(=O)NC3CCCCC3)cc2CC(=O)N([C@@H](C)CO)C[C@H]1C,1,-4,0,24*,0
CN1CCN(C(=O)/C=C/c2cn(-c3ccccc3)nc2-c2ccc3c(c2)OCCO3)CC1,-2,-4,-1,-4,/
COc1cccc(C(=O)Oc2cc(C)[nH]c(=O)c2[N+](=O)[O-])c1OC,-2,0,-1,101*,2
CCCc1ccc2c(C)cccc2n1,/,-1,-1,-5,/
COC(=O)C1=C(C)N(Cc2ccccc2C(F)(F)F)C(=NCc2ccc3c(c2)OCO3)NC1c1cccc(F)c1 (stereo not drawn),/,17*,1,0,0
CCC(SC1=NCCS1)C(=O)Nc1ccc(S(N)(=O)=O)cc1 (stereo not drawn),-4,0,1,26*,/
CCC(=O)N1C[C@H](C)[C@@H](OC)CN(C)C(=O)c2cc(NC(=O)Nc3cccc(F)c3)ccc2OC[C@@H]1C,2,5,1,-1,2
COc1ccc(NS(=O)(=O)c2ccc3c(c2)CCCN3C(C)=O)cc1,-3,-5,-1,-5,121*
Cc1cc(C)c(OCC(=O)NCC(C)(C)N2CCOCC2)c(C)c1,-8,30*,4,?,0
COc1cccc(Oc2nc(N)ncc2[N+](=O)[O-])c1,/,3,1,-1,29*
O=C(c1c(F)cccc1F)N(Cc1ccccc1)Cc1ccccc1,1,-2,-4,-3,32*
CCNC(=O)[C@H]1[C@H](CO)[C@H]2Cn3c(ccc(C4=CCCC4)c3=O)[C@H]2N1C(=O)CC1CC1,-1,-12,0,2,0
C[C@@H]1CN([C@H](C)CO)C(=O)Cc2cc(NC(=O)CCC(F)(F)F)ccc2O[C@H]1CN(C)Cc1ccc(Cl)c(Cl)c1,0,2,1,9,-5
CC(C)N(C[C@@H]1[C@H](c2ccccc2)[C@@H](CO)N1S(C)(=O)=O)C(=O)CN(C)C,-2,2,2,55*,0
CO[C@H]1CN(C)C(=O)c2ccc(NS(=O)(=O)c3ccccc3)cc2OC[C@@H](C)N(Cc2ccccn2)C[C@H]1C,2,/,-3,7,0
C=CC[C@@H](CC(=O)N(CCO)Cc1ccccc1)C(=O)N[C@H](COC(=O)[C@@H](CC=C)CC(=O)OC(C)(C)C)c1ccccc1,4,20*,12,-11,0
COc1ccc(Cl)cc1C(=O)Nc1ccc2nc3n(c(=O)c2c1)CCCC3,-2,0,5,2,0
CC(=O)Nc1cccc(-c2nc3ccccc3o2)c1,-4,-1,0,4,/
COc1ccc(/C=C(\NC(=O)c2ccccc2)C(=O)OC[C@@H]2CCC[N+]3(C)CCCCC23)cc1OC (stereo partly drawn),-2,2,39*,-5,1
Cc1ccccc1CNC(=O)Cn1cnc(S(=O)(=O)N2CCCC2)c1,/,10,2,3,/
COc1ccc(-c2ccc(SCc3cccnc3)nn2)cc1OC,/,-3,-1,6,/
SMILES,PglD DTNB,SIRT5 inh,ERAP1 inh,DENV2 CPE,E-sel inducer
COc1cc(OC)cc(OC2(C)CCN(Cc3ccc(OC(C)C)cc3)C2)c1 (stereo not drawn),3,-2,-4,-5,0
Cc1ccc(S(=O)(=O)N(CC(=O)O)Cc2ccco2)cc1,/,-1,1,28*,/
Cc1ccc(S(=O)(=O)Nc2ccc3c(c2)C(=O)N([C@H](C)CO)C[C@H](C)[C@@H](CN(C)C(=O)Nc2ccc(C(F)(F)F)cc2)OCCCC[C@@H](C)O3)cc1,0,7,2,6,1
Cc1ccc(S(=O)(=O)N(C)C[C@@H]2Oc3cc(C4=CCCC4)ccc3S(=O)(=O)N([C@H](C)CO)C[C@H]2C)cc1,2,3,-3,79*,0
COc1ccccc1CN(C)C[C@H]1OCc2ccccc2-c2c(n(C)c3ccccc23)C(=O)N([C@H](C)CO)C[C@H]1C,/,2,0,27*,4
Cc1cccc(S(=O)(=O)N2CC[C@@H]3[C@H]2c2cc(-c4ccccc4F)ccc2N[C@@H]3CO)c1,1,/,/,40*,1
O=S(=O)(c1ccc2ccccc2c1)N1CCOCC1,/,99*,2,?,0
C/C=C(/C)C(=O)O[C@@H]1c2cc(OC)c(OC)c(OC)c2-c2c(cc3c(c2OC)OCO3)C[C@H](C)[C@]1(C)O,1,0,-2,-10,0
COc1cc(NC(=O)COC(=O)CC(C)(C)C)c(C)cc1[N+](=O)[O-],/,-2,-3,3,-2
CCOC(=O)C1(C)CCCN(C(=O)Cc2ccc3ccccc3c2)C1 (stereo not drawn),-3,0,-2,-6,0
C[C@@H]1CN([C@@H](C)CO)C(=O)c2c(c3ccccc3n2C)-c2ccccc2CO[C@@H]1CN(C)C(=O)Nc1ccccc1,3,3,-1,1,0
COCC(=O)N1[C@H](CO)[C@@H](c2ccccc2)[C@H]1CNC(=O)c1ccccn1,0,7,0,4,0
CC(=O)Nc1ccc(NC(=O)CSc2nnc(-c3cccs3)n2N)cc1,2,1,0,60*,/
Oc1c(N=NC(=S)Nc2ccccc2F)c2ccccc2n1Cc1ccccc1,0,12,0,-1,/
C[C@@H]1CCCCO[C@@H](CN(C)Cc2ccc(C(=O)O)cc2)[C@H](C)CN([C@H](C)CO)C(=O)c2cc(NC(=O)c3ccncc3)ccc2O1,4,1,-2,-13,0
CN1c2ccc(-c3ccc(F)cc3)cc2[C@@H]2[C@@H](CCN2C(=O)c2ccncc2)[C@@H]1CO,0,19*,/,-4,0
CC(C)c1ccccc1NC(=O)COC(=O)c1cc([N+](=O)[O-])ccc1N1CCOCC1,-8,-2,0,-1,2
